Screening results deposited in PubChem by several laboratories.
A selection: hits, their analogues and other compounds. The true share with any hit is near 2.1%.
MEX-5 binding – C. elegans MEX-5 TCR-2 RNA binding activity. Q9XUB2. MEX-5/FITC-TCR2 RNA binding, fluorescence polarization; stronger effect = lower value. activity score (negative = inhibition of binding), % at 10 µM. 300,000 tested, 0.38% active. AID 1832;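 active = inhibition past about -25% in most replicates, and total fluorescence under double the plate's negative control median, limit read from the data; inconclusive = replicates evenly split on the limit, or fluorescence at least double controls; inactive = too little inhibition in most replicates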
KLK7 zymogen act – activators of human kallikrein-7 zymogen; purified proKLK7, EDANS-DABCYL substrate fluorescence; 100% is mature enzyme control, 0% vehicle; P49862; activation, % at 7 µM; 370,000 tested, 0.9% active; AID 652039;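 active = activation above the mean of all tested compounds plus 3 SD, computed per campaign excluding outliers beyond control limits, cut at about 13% in these data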
Target sequence (P49862 whole entry, looked up): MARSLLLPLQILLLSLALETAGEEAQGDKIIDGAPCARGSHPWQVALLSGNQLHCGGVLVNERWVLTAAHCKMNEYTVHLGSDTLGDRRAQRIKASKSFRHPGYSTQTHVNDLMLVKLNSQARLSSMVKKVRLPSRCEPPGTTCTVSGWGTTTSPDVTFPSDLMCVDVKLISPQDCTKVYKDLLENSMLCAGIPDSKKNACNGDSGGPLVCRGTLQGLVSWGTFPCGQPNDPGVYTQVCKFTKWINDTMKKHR
Runt-SMMHC FRET – Runt domain-CBFb-SMMHC interaction inhibition | 220,000 tested, 0.74% active | Q01196+Q13951 | Cerulean-Runt/Venus-CBFb-SMMHC FRET ratio 530/480, 1 h | inhibition, % at 20 µM;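 active = mean inhibition across duplicate retests at 20 µM reaching about 50%, limit read from the data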;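 note: inhibitors lower the FRET ratio by blocking Runt binding to CBFb-SMMHC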
RanGTP-Imp inh – inhibitors of RanGTP-importin-beta interaction, primary screen, biochemical, FRET, CFP-Ran, YFP-importin-beta, homogeneous. cell-free CFP-Ran/YFP-importin-beta FRET ratio. inhibition, % (no concentration beside the values). 300,000 tested, 1.1% active. AID 2216;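 active = more than half of the replicate wells show a fall in the fluorescence ratio signal beyond about 16%, limit read from the data, passing the limit was not always enough; inconclusive = exactly half of the replicate wells pass the set limit; inactive = fewer than half of replicates pass the limit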
Runt-CBFb FRET – blocks binding of human RUNX1 Runt domain to CBFb | inhibition, % at 20 µM | 220,000 tested, 0.46% active | AID 1496 | Cerulean-Runt/Venus-CBFb FRET ratio 530/480, 1 h | Q01196+Q13951;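 active = inhibition over about 50% at 20 µM in the single-dose screen, limit read from the data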
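test system = Cerulean-Runt domain fusion protein, energy donor | probe or stimulus = Venus-CBFb binding partner, 100 nM | incubation = two 1 h room-temperature incubations shielded from light | detection = fluorescence energy transfer, 422 nm excitation, 530/480 nm emission | measure = loss of energy transfer signal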
Hits are given with their value; – = inactive; ? = inconclusive; · = no result given; + = active, no number.

SMILES	MEX-5 binding	KLK7 zymogen act	Runt-SMMHC FRET	RanGTP-Imp inh	Runt-CBFb FRET
Cc1cc2cc(C#N)c(NCCNC(=S)NCCCN3CCOCC3)nc2cc1C	–	–	88	?	–
CCc1nc2c(OCCC3CCCCC3)cccn2c1N(C)C(=O)c1ccc(C)cc1	·	–	·	·	·
Cc1sc2nc(CSC(C)C(=O)NC3(C#N)CCCCC3)[nH]c(=O)c2c1C (configuration not stated)	·	–	·	·	·
CCOC(=O)C1=C(C)NC(C)=C(C(=O)OCC)C1C(=O)OCC(=O)NC1CCCCC1	·	–	·	·	·
Cc1ccc(C(=O)CSc2nc3c([nH]2)c(=O)n(C)c(=O)n3C)cc1	-29.8	–	–	–	–
COC(=O)[C@H]1C[C@@]2(n3ccc4ccccc43)c3ccccc3N(S(=O)(=O)c3ccccc3)[C@H]2N1C(=O)CNC1CCCCC1	·	–	·	·	·
Cc1cc(C)n(CCC(=O)N/N=C/c2c(O)ccc3ccccc23)n1	–	–	–	36	–
Cn1ccc2ccc(-c3ccc4c(c3)[C@]3(CCC[C@@H](OCc5ccccc5)[C@@H]3NC(=O)CCc3ccccc3)C(=O)N4Cc3ccccc3)cc21	·	–	·	·	·
CCOc1ccc(S(=O)(=O)Nc2ccc(O)c(Sc3ncn[nH]3)c2)cc1	–	–	–	–	–
O=C(N/N=C\c1cc([N+](=O)[O-])ccc1N1CCCC1)c1ccccn1	-27	–	–	–	–
Cc1ccc(Cn2ccc(NC(=O)c3cc4nc(-c5ccco5)cc(C(F)(F)F)n4n3)n2)cc1	–	–	–	–	·
C[C@@H]1CN([C@H](C)CO)S(=O)(=O)c2ccc(-c3ccc(C(=O)N(C)C)cc3)cc2O[C@H]1CN(C)C(=O)Cc1ccccn1	·	–	·	·	·
CCCCC1=CC2=CC(=O)C(C)(OC(=O)c3ccco3)C(=O)C2=CO1 (configuration not stated)	-36.4	·	·	–	·
CC(C)N1CCc2c(sc(NC(=O)c3ccc(S(=O)(=O)N4CCOCC4)cc3)c2C#N)C1	–	·	–	43	–
CC(=O)NCCNc1ccc([N+](=O)[O-])cc1C#N	-41.0	–	–	–	–
Cc1sccc1C1C(C#N)=C(N)SC(N)=C1C#N	–	·	–	68.1	–
Cc1snc(SCC(=O)c2ccc([N+](=O)[O-])cc2)c1C#N	·	–	60	·	–
CN(C(=O)/C=C/c1ccccc1)C1CCCCC1	–	–	·	–	·
CCCCCOc1ccc(N2C(=O)CC(N(O)c3ccccc3)C2=O)cc1 (configuration not stated)	–	–	–	–	–
Cc1ccc2c(CN3CC(C)CC(C)C3)cc(=O)oc2c1 (configuration not stated)	–	–	·	–	·
COc1ccc2cc(C(=O)NC3CCCCC3)c(=O)oc2c1	–	–	–	–	–
Cc1ccc(CN2C(=O)N/C(=C/c3ccc(-c4ccc(C(=O)O)cc4)o3)C2=O)cc1	–	–	80.3	?	126.2
Cc1nc2c3ccccc3nc(NNC(=O)CCC(=O)NC(C)C)n2n1	-42	–	–	–	–
O=C(CC1Nc2ccccc2NC1=O)Nc1cc(Cl)cc(Cl)c1 (configuration not stated)	?	–	–	–	–
CCCn1nc(NC(=O)c2ccncc2)c2cc3ccccc3nc21	–	–	–	–	–
SMILES	MEX-5 binding	KLK7 zymogen act	Runt-SMMHC FRET	RanGTP-Imp inh	Runt-CBFb FRET
O=C(COC(=O)Cc1ccccc1F)NCc1ccccc1Cl	·	–	·	·	·
CCCCN(CCCNC(=O)C1CCN(S(=O)(=O)CC)CC1)c1ccccc1	–	–	–	22	–
CCn1c(=O)cc(OCC(=O)N2CCN(c3cccc(C(F)(F)F)c3)CC2)c2ccccc21	–	–	–	30.0	–
CCn1c(SCC(=O)c2ccccc2)nc2sc3c(c2c1=O)CCN(C)C3	–	–	84.9	–	–
N#C/C(=C\c1ccc(OCCN2CCOCC2)cc1)C(=O)Nc1ccccc1	–	–	·	–	·
CCCn1c2ccccc2c2cnn(CC(=O)NCCN(C)C)c(=O)c21	–	–	·	19.6	·
COc1ccc(C(=O)N2CCN(c3nc4cc(C)ccc4cc3C#N)CC2)c(OC)c1	–	–	–	–	–
CCOC(=O)c1ccc(N2N=C(C)/C(=C/C=C/c3ccco3)C2=O)cc1	–	–	–	–	–
CCN(CC)C(=O)C1=C(C)N(CCC2=CCCCC2)C(=O)C(CC(=O)NCCc2ccccn2)C1 (configuration not stated)	·	–	·	·	·
C=CCn1c(=N)c(C#N)cc2c(=O)n3ccccc3nc21	–	–	75	+	–
O=C(Nc1nc2c(s1)CN(Cc1ccccc1)CC2)c1c(F)cccc1F	–	–	98	–	–
Oc1ccc(-c2cn3ccccc3n2)cc1O	-28	–	·	–	·
CCCN1CCc2c(sc(NC(=O)CCS(=O)(=O)c3ccccc3)c2C(N)=O)C1	–	–	·	153	·
CCOC(=O)c1c(NC(=S)Nc2ccccc2)sc2c1CCN(CCc1ccccc1)C2	·	·	–	·	94.3
COc1ccc2nc(NC(=O)c3cc(C)oc3C)sc2c1	–	–	–	–	–
COC(=O)[C@@H]1C[C@@]2(c3ccccc3)c3ccccc3N(S(=O)(=O)c3ccccc3)[C@H]2N1C(=O)CNC1CCCCC1	·	–	·	·	·
O=C(Cc1ccc(F)cc1)Nc1nnc(SCC(=O)NC2CCCC2)s1	–	–	–	26.8	–
CCCCN(C)C(=O)C1CCN(c2ccc(S(=O)(=O)N3CCOCC3)cc2[N+](=O)[O-])CC1	–	–	·	–	·
CN1CCc2c(sc(NC(=O)Cc3ccccc3)c2C#N)C1	–	–	·	164	·
COC(=O)c1c(Cl)c2n3ccccc3c(C)c(-c3ccccc3)c-2c1C(=O)OC	-41	–	–	19	–
COc1ccc2oc(=O)c(C(=O)OCc3ccccc3)cc2c1	–	–	·	18.5	·
Cc1cccc(N(Cc2ccccc2)C(=O)CN2C(=O)NC3(CCCCC3C)C2=O)c1 (configuration not stated)	·	–	·	·	·
O=C(NCc1ccccn1)[C@@H]1CCCN1C(=O)[C@@H]1CCCN1C(=O)c1cccc2ccccc12	·	–	·	·	·
Cc1ccc(-c2nc3cc(C)ccc3o2)cc1	–	–	–	–	–
COc1ccccc1CN1CC(C(=O)NCc2cnn(C)c2)CCC1=O (configuration not stated)	–	–	·	–	·
SMILES	MEX-5 binding	KLK7 zymogen act	Runt-SMMHC FRET	RanGTP-Imp inh	Runt-CBFb FRET
CCn1c(C)cc2c(c1=O)C(c1ccccc1)C(C(=O)OC)=C(N)O2 (configuration not stated)	–	–	–	42	–
CN(c1ccc(C(=O)Nc2ccc3c(c2)n(C)c(=O)n3C)cc1)S(C)(=O)=O	–	–	·	–	·
COC(=O)c1cc2c(=O)n3ccccc3nc2n(C)c1=N	·	·	–	·	–
COC(=O)N/N=C/c1cn(CCOc2cccc(OC)c2)c2ccccc12	–	–	·	–	·
O=S1(=O)c2c(NCc3ccco3)cccc2Oc2ccccc2CN1Cc1cn(Cc2cccc(F)c2)nn1	·	–	·	·	·
COc1cccc(-n2cc(CNCc3cn(C)nc3-c3ccccc3F)cn2)c1	–	–	–	64.0	–
Cc1c(O)ccc(-c2n[nH]c(C(=O)O)c2-c2nc3ccccc3s2)c1O	-58	–	–	–	–
COCCCn1c(=O)/c(=C\c2ccc(OC(F)F)c(OC)c2)s/c1=C(/C#N)C(N)=O	–	–	81	–	–
